Experimental data collected from several papers.
Protocols differ between the studies behind these lines. ≈ marks a conversion by molar mass, not a printed value.

N#CC(=C1C=CC(=NOC(=O)OCc2ccccc2)C=C1)c1ccccc1 — MIC (Candida tropicalis; microbial growth, broth dilution; ATCC13803; 48 h): 128 µg/mL
C=C[C@]1(C)C[C@@H](OC(=O)CS[C@@H]2C[C@H]3CC[C@@H](C2)N3C)[C@]2(C)[C@H](C)CC[C@]3(CCC(=O)[C@H]32)[C@@H](C)[C@@H]1O — MIC90 (Streptococcus agalactiae; microbial growth; clinical isolate): 0.0312 µg/mL
CC(=O)N1CCN(c2ccc(OCC3COC(Cn4ccnc4)(c4ccc(Cl)cc4Cl)O3)cc2)CC1 (stereo not shown) — MIC (Candida tropicalis; microbial growth, broth dilution; CGMCC2; 48 h): 1 µM
CC(=O)ON=C1C=CC(=C(C#N)c2ccccc2)C=C1 — MFC (Candida tropicalis; microbial killing, broth dilution; ATCC13803; 48 h): 4 µg/mL (≈ 15.1 µM)
C[C@@H]1[C@H](O)[C@@H](C)/C=C/C=C/C=C/C=C/C=C/C=C/C=C/[C@H](O[C@@H]2O[C@H](C)[C@@H](O)[C@H](N)[C@@H]2O)C[C@@H]2O[C@](O)(C[C@@H](O)C[C@@H](O)[C@H](O)CC[C@@H](O)C[C@@H](O)CC(=O)O[C@H]1C)C[C@H](O)[C@H]2C(=O)O — MIC (Candida tropicalis; microbial growth, broth dilution; CGMCC2; 48 h): < 0.25 µM
OC(Cn1cncn1)(Cn1cncn1)c1ccc(F)cc1F — MIC (Candida tropicalis; microbial growth, broth dilution): 8 µg/mL
CO[C@H]1/C=C/O[C@@]2(C)Oc3c(C)c(O)c4c(O)c(c(/C=N/N5CCN(C)CC5)c(O)c4c3C2=O)NC(=O)/C(C)=C\C=C\[C@H](C)[C@H](O)[C@@H](C)[C@@H](O)[C@@H](C)[C@H](OC(C)=O)[C@@H]1C — MIC90 (Mycolicibacterium smegmatis; microbial growth): 1.52 µM
C[C@@H]1[C@H](O)[C@@H](C)/C=C/C=C/C=C/C=C/C=C/C=C/C=C/[C@H](O[C@@H]2O[C@H](C)[C@@H](O)[C@H](N)[C@@H]2O)C[C@@H]2O[C@](O)(C[C@@H](O)C[C@@H](O)[C@H](O)CC[C@@H](O)C[C@@H](O)CC(=O)O[C@H]1C)C[C@H](O)[C@H]2C(=O)O — MIC (Candida tropicalis; microbial growth, broth dilution; ATCC13803; 48 h): 32 µg/mL
NNC(=O)c1ccncc1 — MIC90 (Mycolicibacterium smegmatis; microbial growth): 17.7 µM
CC(=O)NC[C@H]1CN(c2ccc(N3CCOCC3)c(F)c2)C(=O)O1 — MIC90 (Streptococcus viridans; microbial growth; clinical isolate): 1 µg/mL
